Results taken from ChEMBL document CHEMBL4513216, “Probing the Open Global Health Chemical Diversity Library for Multistage-Active Starting Points for Next-Generation Antimalarials” (ACS Infect Dis, 2020).

Assay: Toxicity liver stage against HepG2, at 10uM
Assay type: cell-based
Parameters: test concentration 10 uM, cell line HepG2-A16-CD81EGFP
Conditions: human, HepG2-A16-CD81EGFP cells; read-out: INHIBITION
Procedure, shortened: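 Uninfected HepG2-A16-CD81EGFP cells, 3 × 10^3 per well, 1536-well, plated on prespotted compound at 10 μM final, parasite-free screening media added to match infected plates; puromycin 10 μM positive, DMSO 0.5% negative; run in parallel with 48 h PbLuc assay at 37 °C, 5% CO2; viability by CellTiter-Glo luminescence, normalized to controls.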

Structure (SMILES)	cytotoxicity at 10 µM [%]
COc1ccc(CN2C[C@@H]3OCC(=O)N(CC(N)=O)[C@@H]3C2)cc1	-4.54
Cc1cc(C(=O)N2CCN(c3nc4c(F)cccc4s3)CC2)no1	-3.64
CCc1ccc(S(=O)(=O)Nc2cnc(N3CCOCC3)nc2)cc1	-7.72
O=S(=O)(Nc1cnc(N2CCOCC2)nc1)c1ccc(C(F)(F)F)cc1	-2.73
O=C(CN1CCC(c2nnc(C(F)(F)F)o2)CC1)Nc1cccnc1	-2.46
Cn1cc(S(=O)(=O)NCc2ccsc2)cn1	0.978
O=C(CC1CC1)N1C[C@H]2CN(CC3CC3)C(=O)[C@H]2C1	3.91
Cc1nc(NC(C)C)nc2c1CN(Cc1cccs1)CC2	0.718
O=C(NC1CCC1)C1CCC2(CN(C(=O)c3ccno3)C2)O1 (stereo unspecified)	-134
CC(=O)N1CCCC2(CCN(Cc3ccc(Cl)c(C(F)(F)F)c3)C2)C1 (stereo unspecified)	11.9
CC(C)N(C)Cc1noc2c1CN(C(=O)c1ccsc1)CC2	4.89
Cc1cnc(C(=O)N2C[C@@H]3[C@@H](C2)OCC(=O)N3CC2CCCC2)cn1	-3.78
Cc1ccsc1CN1CC[C@H]2O[C@H](C(=O)N3CCCO3)CC[C@H]21	4.52
Cn1cc(-c2cnc(N3CCCC3)nc2)cc1C(=O)N1CCOCC1	-3.87
CC(C)NC(=O)N1CCC2(COCc3cnc(N4CCOCC4)nc32)C1 (stereo unspecified)	-8.75
CSc1ccc(C2CC(=O)Nc3c2c(=O)[nH]c2ncnn32)cc1 (stereo unspecified)	-8.22
O=C([C@H]1COC[C@H]2CN(Cc3ccco3)C[C@H]21)N1CCCO1	-8.79
Cc1cc(N2CCC(O)(CN(C)C(=O)CCN)C2)c2cnccc2n1 (stereo unspecified)	-2.06
Cc1nc(NCCN2CCCC2=O)cc(C2CN(C)CCO2)n1 (stereo unspecified)	-10.5
CS(=O)(=O)c1cncnc1C1CCCN(C(=O)Nc2ccc(F)cc2)C1 (stereo unspecified)	-1.86
Cc1noc(C2(C)CCN(C(=O)C(C)C)CC2)n1	-5.14
COCCN1CC(c2cc(O)nc(NC(C)C)n2)CC1=O (stereo unspecified)	-39.7
Cc1ccc(Br)cc1NC(=O)NCC(O)CO (stereo unspecified)	12.9

Structure (SMILES)	cytotoxicity at 10 µM [%]
CC(=O)c1ccc(N2CCN(C(=O)NC(C)c3ccc(C)o3)CC2)cc1 (stereo unspecified)	10.1
CCCC(=O)NCC(=O)Nc1cc(F)ccc1SCC(F)F	10.8
Cc1cccc(C(=O)N2CCCC2)c1NCC(=O)NC(C)(C#N)C1CC1 (stereo unspecified)	-6.8
CCS(=O)(=O)NCC(=O)N1CCC(c2cc3ccccc3[nH]2)CC1	-7.79
O=C(CCC1CCCCC1)NCc1nnc2ccccn12	3.47
Cc1nc(C(C)(C)NCc2ncc(C3CC3)o2)sc1C	3.57
NC(=O)C1CCN(S(=O)(=O)c2cnn(-c3ccccc3)c2)C1 (stereo unspecified)	7.68
CCNC(=O)CN1CCc2c(Br)ccc(F)c2C1	4.34
O=C(CC1CCN(c2ncnc3cccc(F)c23)CC1)N1CCCC1	7.28
Cc1noc(C)c1NC(=O)NC1CCN(C(=O)OC(C)(C)C)CC1	4.77
Cc1ccc(N2CCCC(Nc3nn4cc(C)nc4s3)C2)nn1 (stereo unspecified)	-5.78
COc1ccc(CN2CCCN(c3cc(C(N)=O)ccn3)CC2)cc1	11
COc1ccc2cc(C(=O)NCCNc3ccc(C)nn3)[nH]c2c1	-3.09
COCCCNC(=O)NCc1nc(C)c(C)o1	10.1
CC1=NN(c2ccc(C(=O)OCCNC(=O)c3ccncc3)cc2)CC1	-3.62
c1cncc(CN2CCC(c3n[nH]c(C4CC4)n3)CC2)c1	4.99
Cc1ccc(CC(=O)N2CCC(c3nnc4n3CCC4)CC2)cc1	4.78
CC(C)CC(C)N(C)Cc1nnc(-c2ccco2)o1 (stereo unspecified)	6.07
O=C(NCCc1noc(-c2ccccn2)n1)NCC1CCCC1	0.321
CC(NC(=O)Nc1ccc(F)c(F)c1)c1nc[nH]n1 (stereo unspecified)	0.185
COCc1nc2cc(NCc3nc(C)cs3)ccc2o1	-2.57
CN(Cc1ccccc1)C(=O)CCNS(=O)(=O)c1cccnc1	-1.24
Cc1cc(C)n(-c2ccc(N3CCC4(CC3)OCC(C)O4)nc2)n1 (stereo unspecified)	-1.39

Structure (SMILES)	cytotoxicity at 10 µM [%]
Cc1cc(NC(=O)c2ccc(F)cc2Br)n(C)n1	-3.12
CCN(CC)c1ncc(CNC2CCc3ncnn3C2)s1 (stereo unspecified)	-1.06
Cc1ccc(CNc2ccn(CCc3ccncc3)n2)s1	21.8
CC(C)N(Cc1ccccc1)C(=O)NCCNC(=O)c1cccnc1	-1.66
O=C(NC1CCCN(c2ccc(OC(F)F)cc2)C1)c1ccon1 (stereo unspecified)	-7
CC(C)(C)C(=O)N1CCN(CCOc2cccc(C#N)c2)CC1	3.53
COc1c(Br)cccc1CCNC(=O)c1ccon1	-2.88
CCC1(c2ccc(NS(=O)(=O)c3cccs3)cc2)CCC(=O)NC1=O (stereo unspecified)	-8.55
CCOc1ccc(CN2C(=O)CC(C)(C(C)C)C2=O)nc1 (stereo unspecified)	-5.51
CC(C)OC(=O)CNC(=O)Nc1ccc(-c2nc(C(C)C)no2)cc1	-5.81
Cn1ccc(NCc2cc3cc(F)ccc3o2)n1	-12.4
Cn1ccc(CN2CCCN(c3nccs3)CC2)cc1=O	0.0833
Cc1noc2ncc(S(=O)(=O)Nc3cc(CC(C)(C)C)[nH]n3)cc12	5.55
Cc1nn(C)c(C)c1CCC(=O)Nc1cccn(C)c1=O	-1.96
O=C(CN1CCCCC1C1OCCO1)Nc1ccc(F)c(F)c1 (stereo unspecified)	-3.53
CN(CC(=O)NCc1ccccn1)CC1CCCN1c1cccnn1 (stereo unspecified)	-5.47
CC(O)CN1CCN(C(=O)CN(C)c2cnccn2)CC1 (stereo unspecified)	2.53
O=C(NCCc1nnc2n1CCC2)NC1(c2cccc(F)c2)CC1	3.07
CCOC(CC)C(=O)NCCC(=O)N1CCN(c2ncccn2)CC1 (stereo unspecified)	-3.91
O=C(C1CC2(CCNCC2)CN1)N1CCN(c2cccc(Cl)c2Cl)CC1 (stereo unspecified)	-13.9
CNS(=O)(=O)CCNCC1(O)CCCN(CCC2CCCCC2)C1=O (stereo unspecified)	0.28
CSCCC(=O)N1CCC(c2nnc(CN(C)CCO)n2C)CC1	0.583
CC(=O)Nc1ccc(-c2ccccc2NC(=O)CN)cc1	2.83

Structure (SMILES)	cytotoxicity at 10 µM [%]
CC(C)CN1CC(c2nc(C3CC3)n[nH]2)CC1=O (stereo unspecified)	-1.64
COCc1ncc(-c2nccn2CCN(C)C)cn1	0.126
O=C(NCC1CCCO1)c1ccc(S(=O)(=O)NCCc2cn[nH]c2)cc1 (stereo unspecified)	5.5
CC(C)c1cc(C2CCCN2Cc2nc(-c3ccco3)no2)no1 (stereo unspecified)	-3.45
Cc1nccn1CCC1CCCCN1C(=O)c1ccc2nonc2c1 (stereo unspecified)	-6.55
COc1cccc(OC2CN(C(=O)c3sccc3C)C2)c1	2.3
Cc1ccn(CCNc2ncnc3c2CCN(Cc2ncc[nH]2)CC3)n1	-1.47
Cc1cc(C(=O)N(C)Cc2nc(-c3ccccn3)no2)c(C)o1	2.84
CC(C)Cn1c(=O)n(CCCn2cccn2)c2cc(C(=O)O)cnc21	1.18
Cc1nn(C)c(C)c1CCC(=O)N(C)Cc1ccc2nsnc2c1	-1.62
CN(Cc1ccccc1-n1cccn1)c1nc(N)nc2c1CCNCC2	-12.2
COc1ccc(-n2nc(C)c(C(C)=O)c2C)cc1C(N)=O	-3.41
CN(C)C(=O)CN1CCc2onc(-c3ccccc3F)c2C1	2.45
Cc1cccnc1N1CCN(C(=O)CCc2cn3ccccc3n2)CC1	-6.21
Cc1ccnc(OCC(=O)N2CCN(c3ncccn3)CC2)n1	-0.849
CC(C)c1n[nH]c(C2CN(C(=O)c3cc(Cl)c[nH]3)CCO2)n1 (stereo unspecified)	-5.64
CC(C)(C)c1nc(C(C)(C)NC(=O)C2CC(=O)N(CC3CC3)C2)no1 (stereo unspecified)	-5.4
O=C(NCc1nn(-c2ccccc2)c2c1CCC2)NCC1COCCO1 (stereo unspecified)	-3.39
CCn1ccnc1CN1CCCN(C(=O)c2cc[nH]n2)CC1	-8.04
CC(C)NC(=O)CCNC(=O)Nc1ccc(-n2cncn2)c(F)c1	0.485
O=C(CC1=CCCCC1)Nc1ncn(CC(=O)N2CCCCCC2)n1	1.72
Cc1cc2n(n1)CC(CNCc1ccccc1-n1cccn1)CN2 (stereo unspecified)	-11.5
CCc1nnc2n1CCN(C(=O)Cc1nc(-c3ccco3)oc1C)C2	1.19

Structure (SMILES)	cytotoxicity at 10 µM [%]
O=C(CCCNc1ncccn1)N1CCCC(n2ccnc2)C1 (stereo unspecified)	-15.1
O=C(c1cscn1)N1CCCC(n2cncn2)C1 (stereo unspecified)	0.301
Cc1nn(C)c(N(C)C)c1CNCc1cccnc1N(C)C	1.84
O=C(CCOc1cccc(F)c1)N1CCCC(n2cccn2)C1 (stereo unspecified)	-14.7
Cn1ccnc1CN1CCN(CC(O)c2ccc(F)cc2)CC1 (stereo unspecified)	-21.8
O=C(NCCNc1ccc(C(F)(F)F)cn1)c1ccc(Br)cc1	-6.28
NS(=O)(=O)c1ccc(CC(=O)N2CCCC(n3cccn3)C2)cc1 (stereo unspecified)	-0.481
CC(C)c1nccn1C1CCCN(C(=O)c2ccc3c(c2)OCO3)C1 (stereo unspecified)	4.28
COc1cc(CNCC2CN(C3CC3)CCO2)cc(OC)c1 (stereo unspecified)	-24.3
CC(C)n1cnc2c1C(C(=O)NCCO)N(Cc1ccccc1)CC2 (stereo unspecified)	2.43
O=C1N(c2ccsc2)CCC12CCCN(Cc1cccnc1)C2 (stereo unspecified)	-128
c1csc(CN2CCC3(CCOCC3COCC3CC3)CC2)n1 (stereo unspecified)	5.02
Cc1ccc(CN2CC(C(=O)NCC3CC3)C3(CCOCC3)C2)s1 (stereo unspecified)	-3.66
COCCN1CCC(c2nc3ccc(-c4ccccc4)cn3n2)CC1	-8.84
CC(C)(C)c1n[nH]cc1CNC1CCC(OCC(F)(F)F)CC1 (stereo unspecified)	-0.0197
COCC(=O)N1CCC(c2nc3ccc(N4CCCC4)cn3n2)CC1	-15.4
COc1ncnc2c1CCN(C(=O)NCc1cccnc1)CC2	-133
Cc1ccc(N2CC[C@@H]3CN(Cc4cc[nH]n4)C[C@@H]3C2)nn1	3.47
CC(C)n1nc(CN2CCOCC2)c2c1CN(Cc1ccsc1)C2	-132
